“And” between values parts separate entries of the source, which are not always exact repeats. Equal entries are not always repeated.
Assays:
Rattus norvegicus [1] = test: Biodistribution in Rat lung after 30 minutes of iv administration; type: ADME, organism-based; conditions: in vivo, 0.5 h
In short: (§1)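 125I-labeled compound solubilized in normal saline with Tween-20 and given iv to rats, about 5-30 μCi (9-83 μg) per animal. Three to five rats per time point. Rats killed by exsanguination under ether anesthesia at 5 min, 30 min or 24 h. Organs minced, blotted free of blood and counted for radioiodine. Lines with "per g" are % administered dose per gram ± SEM.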

Rattus norvegicus [2] = test: Biodistribution in Rat liver after 5 minutes of iv administration; type: ADME, organism-based; conditions: in vivo; in short: as §1
Rattus norvegicus [3] = test: Biodistribution in Rat lung after 24 hours of iv administration; type: ADME, organism-based; conditions: in vivo; in short: as §1
Rattus norvegicus [4] = test: Biodistribution in Rat lung after 5 minutes of iv administration; type: ADME, organism-based; conditions: in vivo; in short: as §1
Rattus norvegicus [5] = test: Biodistribution in Rat blood after 24 hours of iv administration; type: ADME, organism-based; conditions: in vivo; in short: as §1
Rattus norvegicus [6] = test: Biodistribution in Rat blood after 30 minutes of iv administration; type: ADME, organism-based; conditions: in vivo, 0.5 h; in short: as §1
Rattus norvegicus [7] = test: Biodistribution in Rat blood after 5 minutes of iv administration; type: ADME, organism-based; conditions: in vivo; in short: as §1
Rattus norvegicus [8] = test: Biodistribution in Rat heart after 24 hours of iv administration; type: ADME, organism-based; conditions: in vivo; in short: as §1
Rattus norvegicus [9] = test: Biodistribution in Rat heart after 30 minutes of iv administration; type: ADME, organism-based; conditions: in vivo, 0.5 h; in short: as §1
Rattus norvegicus [10] = test: Biodistribution in Rat heart after 5 minutes of iv administration; type: ADME, organism-based; conditions: in vivo; in short: as §1
Rattus norvegicus [11] = test: Biodistribution in Rat liver after 24 hours of iv administration; type: ADME, organism-based; conditions: in vivo; in short: as §1
Rattus norvegicus [12] = test: (§2) Biodistribution in Rat liver after 30 minutes of iv administration; type: ADME, organism-based; conditions: in vivo, 0.5 h; in short: as §1
Rattus norvegicus [13] = test: as §2; type: ADME, organism-based; conditions: in vivo, 0.5 h; in short: as §1; remark: listed apart in the source
Rattus norvegicus [14] = test: Compound was evaluated for the lipid soluble radioactivity extracted from rat plasma at 24 hr after intravenous administration.; type: functional
In short: (§3)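 Liver and plasma taken 0.5 or 24 h after iv dosing of 125I-labeled compound in rats (n = 3-5). Extracted by a modified Folch procedure; value is % lipid (CHCl3/MeOH)-extractable radioactivity ± SEM. Extracts run on TLC in hexane/ethyl acetate 5:2 against unlabeled standard, then 1-cm strips counted to give % parent compound.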

Rattus norvegicus [15] = test: Compound was evaluated for the lipid soluble radioactivity extracted from rat liver at 0.5 hr after intravenous administration.; type: functional; in short: as §3
Rattus norvegicus [16] = test: Compound was evaluated for the lipid soluble radioactivity extracted from rat liver at 24 hr after intravenous administration.; type: functional; in short: as §3
Rattus norvegicus [17] = test: Compound was evaluated for the lipid soluble radioactivity extracted from rat plasma at 0.5 hr after intravenous administration.; type: functional; in short: as §3
Rattus norvegicus [18] = test: Liver radioactivity after iv administration of compound (24 h) in rats; type: functional, organism-based
In short: (§4)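 Rats (3-5 per time point) dosed iv with about 5-30 μCi (9-83 μg) of 125I-labeled compound in saline containing Tween-20. Killed by exsanguination under ether at 5 min, 30 min or 24 h. Liver removed, minced, blotted and counted. Values are % administered dose per organ, based on each animal's actual liver weight, ± SEM.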

Rattus norvegicus [19] = test: Liver radioactivity after iv administration of compound (30 min) in rats; type: functional, organism-based; in short: as §4
Rattus norvegicus [20] = test: Liver radioactivity after iv administration of compound (5 min) in rats; type: functional, organism-based; in short: as §4
Rattus norvegicus [21] = test: Compound (125I labeled) was evaluated for the total radioactivity in albumin 5 min after intravenous administration.; type: functional; set-up: concentration or dose not given beside the values
In short: (§5)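 Rat plasma taken 5 or 30 min after iv dosing of 125I-labeled compound (saline/Tween-20) and run on polyacrylamide gel electrophoresis. Gels sectioned and each section gamma-counted. Radioactivity in each band (stacking gel, lipoproteins, albumin, below-albumin) is given as % of total radioactivity applied to the gel.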

Rattus norvegicus [22] = test: Evaluated for the total radioactivity in below albumin at 30 min after intravenous administration.; type: functional; in short: as §5
Rattus norvegicus [23] = test: Compound (125I labeled) was evaluated for the total radioactivity in high-density lipoprotein 5 min after intravenous administration.; type: functional; in short: as §5
Rattus norvegicus [24] = test: Compound (125I labeled) was evaluated for the total radioactivity in high-density lipoprotein, at 30 min after intravenous administration.; type: functional; in short: as §5
Rattus norvegicus [25] = test: Compound (125I labeled) was evaluated for the total radioactivity in low-density lipoprotein 5 min after intravenous administration.; type: functional; set-up: concentration or dose not given beside the values; in short: as §5
Rattus norvegicus [26] = test: Compound (125I labeled) was evaluated for the total radioactivity in low-density lipoprotein, at 30 min after intravenous administration.; type: functional; in short: as §5
Rattus norvegicus [27] = test: Compound (125I labeled) was evaluated for the total radioactivity in stacking gel 5 min after intravenous administration.; type: functional; in short: as §5
Rattus norvegicus [28] = test: Compound (125I labeled) was evaluated for the total radioactivity in stacking gel at 30 min after intravenous administration.; type: functional; in short: as §5
Rattus norvegicus [29] = test: Compound (125I labeled) was evaluated for the total radioactivity in albumin at 30 min after intravenous administration.; type: functional; set-up: concentration or dose not given beside the values; in short: as §5

Biodistribution (Rattus norvegicus [1]) [%] | Biodistribution (Rattus norvegicus [2]) | Biodistribution (Rattus norvegicus [3]) [%] | Biodistribution (Rattus norvegicus [4]) [%] | Biodistribution (Rattus norvegicus [5]) [%] | Biodistribution (Rattus norvegicus [6]) [%] | Biodistribution (Rattus norvegicus [7]) [%] | Biodistribution (Rattus norvegicus [8]) [%] | Biodistribution (Rattus norvegicus [9]) [%] | Biodistribution (Rattus norvegicus [10]) [%] | Biodistribution (Rattus norvegicus [12]) [%] | Biodistribution (Rattus norvegicus [13]) [%] | SMILES | Extracted (Rattus norvegicus [14]) [%] | Parent compound (Rattus norvegicus [14]) [%] | Extracted (Rattus norvegicus [15]) [%] | Parent compound (Rattus norvegicus [15]) [%] | Extracted (Rattus norvegicus [16]) [%] | Parent compound (Rattus norvegicus [16]) [%] | Extracted (Rattus norvegicus [17]) [%] | Parent compound (Rattus norvegicus [17]) [%] | also measured
0.73 | 0.64% and 5.84% | 0.12 | 1.38 | 0.1 | 1.49 | 2.74 | 0.12 | 1.06 | 1.43 | 4.24 | 4.24 | CCCCCCCCCCCCCCCC(=O)OC(COC(=O)CCCCCCCCCCCc1c(I)cc(I)c(N)c1I)COC(=O)CCCCCCCCCCCc1c(I)cc(I)c(N)c1I | 52 | 25.3 | 64.2 | 28.1 | 81.7 | 44.9 | 64.6 | 11.3 | Biodistribution (Rattus norvegicus [11]): 0.14% and 1.06%; Radioactivity (Rattus norvegicus [18]): 7.73; Radioactivity (Rattus norvegicus [19]): 30.7; Radioactivity (Rattus norvegicus [20]): 43.4; Total radioactivity (Rattus norvegicus [21]): 14.8%; Total radioactivity (Rattus norvegicus [22]): 3.4% and 3.1%; Total radioactivity (Rattus norvegicus [23]): 12%; Total radioactivity (Rattus norvegicus [24]): 25.7%; Total radioactivity (Rattus norvegicus [25]): 8.2%; Total radioactivity (Rattus norvegicus [26]): 12.1%; Total radioactivity (Rattus norvegicus [27]): 61.6%; Total radioactivity (Rattus norvegicus [28]): 8.6%; Total radioactivity (Rattus norvegicus [29]): 50.7%
6.63 | 0.44% and 8.02% | 2.64 | 6.69 | 0.05 | 1.71 | 2.15 | 0.19 | 0.82 | 1.93 | 10.4 | 10.38 | Nc1c(I)cc(I)c(CCC(=O)OCC(COC(=O)CCc2c(I)cc(I)c(N)c2I)OC(=O)CCc2c(I)cc(I)c(N)c2I)c1I | 83.3 | 68.2 | 94.8 | 97.3 | 91.1 | 96.5 | 89 | 94.5 | Radioactivity (Rattus norvegicus [18]): 86.2; Radioactivity (Rattus norvegicus [19]): 75.5; Radioactivity (Rattus norvegicus [20]): 60.5; Total radioactivity (Rattus norvegicus [21]): 10.5%; Total radioactivity (Rattus norvegicus [22]): 3.2% and 4.1%; Total radioactivity (Rattus norvegicus [23]): 38.4%; Total radioactivity (Rattus norvegicus [24]): 34.5%; Total radioactivity (Rattus norvegicus [25]): 29.6%; Total radioactivity (Rattus norvegicus [26]): 27.6%; Total radioactivity (Rattus norvegicus [27]): 18.3%; Total radioactivity (Rattus norvegicus [28]): 20.2%; Total radioactivity (Rattus norvegicus [29]): 13.8%
1.03 | 0.67% and 4.76% | 0.08 | 1.45 | 0.07 | 1.97 | 4.78 | 0.03 | 0.87 | 0.87 | 4.2 | 4.2 | CCCCCCCCCCCCCCCC(=O)OC(COC(=O)CCCCCCCCCCCCCCCCc1c(I)cc(I)c(N)c1I)COC(=O)CCCCCCCCCCCCCCCCc1c(I)cc(I)c(N)c1I | 44.1 | 18 | 42.3 | 25.3 | 63.5 | 17.3 | 70.9 | 28.8 | Biodistribution (Rattus norvegicus [11]): 0.13% and 0.37%; Radioactivity (Rattus norvegicus [18]): 2.59; Radioactivity (Rattus norvegicus [19]): 32.7; Radioactivity (Rattus norvegicus [20]): 33.8; Total radioactivity (Rattus norvegicus [21]): 26.2%; Total radioactivity (Rattus norvegicus [23]): 34.4%; Total radioactivity (Rattus norvegicus [24]): 24.8%; Total radioactivity (Rattus norvegicus [25]): 32.9%; Total radioactivity (Rattus norvegicus [26]): 14.2%; Total radioactivity (Rattus norvegicus [27]): 2.5%; Total radioactivity (Rattus norvegicus [28]): 9.7%; Total radioactivity (Rattus norvegicus [29]): 37.1%
